The source made the active and inactive calls. The calls are words filed in the database; no cut-off is given here.
Experiments:
Escherichia coli [1] = assay: Antibacterial activity against gentamycin-resistant Escherichia coli JR88 at 30 ug/disc […]; type: functional, organism-based
Escherichia coli [2] = assay: Antibacterial activity against kanamycin-resistant Escherichia coli JR67 at 30 ug/disc […]; type: functional, organism-based
Escherichia coli [3] = assay: Antibacterial activity against kanamycin-resistant Escherichia coli pETAACWT at 30 ug/disc […]; type: functional, organism-based
Staphylococcus aureus = assay: Antibacterial activity against Staphylococcus aureus at 30 ug/disc […]; type: functional, organism-based; conditions: in the assay text read “paper disc method” for “dilution method”
How it was run: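 Disc diffusion on LB solid medium with 30 µg compound per paper disc; growth inhibition of the S. aureus strain (sensitive to usual antibiotics) scored visually.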

Escherichia coli [4] = assay: Antimicrobial activity against Escherichia coli MG1655 by dilution method; type: functional
How it was run: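 MIC by standard broth dilution: overnight MG1655 cultures in LB (aminoglycoside-sensitive strain) diluted 100-fold, growth read as OD at 600 nm.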

Escherichia coli [5] = assay: Antibacterial activity against kanamycin-resistant Escherichia coli JR66 at 30 ug/disc […]; type: functional, organism-based
Enterococcus faecium = assay: Inhibition of Enterococcus faecium aminoglycoside 6'-N-acetyltransferase
Escherichia coli [6] = assay: Antibacterial activity against kanamycin-resistant Escherichia coli pSF815A-1 at 30 ug/disc […]; type: functional, organism-based

| Compound | Activity (Escherichia coli [1]) | Activity (Escherichia coli [2]) | Activity (Escherichia coli [3]) | Activity (Staphylococcus aureus) | MIC (Escherichia coli [4]) | Activity (Escherichia coli [5]) | Activity (Enterococcus faecium) | Activity (Escherichia coli [6]) |
| --- | --- | --- | --- | --- | --- | --- | --- | --- |
| N[C@H]1[C@@H](O[C@H]2[C@H](O)[C@@H](O)[C@H](N)C[C@@H]2N)O[C@H](CNC(=O)CO)[C@@H](O)[C@@H]1O | inactive | inactive | inactive | inactive | < 25 µg/mL | inactive | inactive | – |
| [N-]=[N+]=NCC(=O)NC[C@H]1O[C@H](O[C@H]2[C@H](O)[C@@H](O)[C@H](N)C[C@@H]2N)[C@H](N)[C@@H](O)[C@@H]1O | inactive | inactive | inactive | inactive | – | inactive | inactive | – |
| C#CCC(=O)NC[C@H]1O[C@H](O[C@H]2[C@H](O)[C@@H](O)[C@H](N)C[C@@H]2N)[C@H](N)[C@@H](O)[C@@H]1O | inactive | inactive | inactive | inactive | – | inactive | inactive | – |
| N[C@H]1[C@@H](O[C@H]2[C@H](O)[C@@H](O)[C@H](N)C[C@@H]2N)O[C@H](CNC(=O)CS)[C@@H](O)[C@@H]1O | inactive | inactive | inactive | inactive | – | inactive | inactive | – |
| N[C@H]1[C@@H](O[C@H]2[C@H](O)[C@@H](O)[C@H](N)C[C@@H]2N)O[C@H](CNC(=O)c2ccccc2)[C@@H](O)[C@@H]1O | inactive | inactive | inactive | inactive | – | inactive | inactive | inactive |
| NCCC(=O)NC[C@H]1O[C@H](O[C@H]2[C@H](O)[C@@H](O)[C@H](N)C[C@@H]2N)[C@H](N)[C@@H](O)[C@@H]1O | inactive | inactive | inactive | inactive | – | inactive | inactive | – |
| N[C@H]1[C@@H](O[C@H]2[C@H](O)[C@@H](O)[C@H](N)C[C@@H]2N)O[C@H](CNC(=O)Cc2cccc3ccccc23)[C@@H](O)[C@@H]1O | inactive | inactive | inactive | inactive | – | inactive | inactive | – |
| NCC(=O)NC[C@H]1O[C@H](O[C@H]2[C@H](O)[C@@H](O)[C@H](N)C[C@@H]2N)[C@H](N)[C@@H](O)[C@@H]1O | inactive | inactive | inactive | inactive | < 50 µg/mL | inactive | inactive | – |
| NC[C@H]1O[C@H](O[C@H]2[C@H](O)[C@@H](O)[C@H](N)C[C@@H]2N)[C@H](N)[C@@H](O)[C@@H]1O [NEAMINE] | – | – | – | – | < 6.25 µg/mL | – | – | – |

Reference: ChEMBL document CHEMBL1142929, “The use of aminoglycoside derivatives to study the mechanism of aminoglycoside 6'-N-acetyltransferase and the role of 6'-NH2 in antibacterial activity” (2007)
